Data: ChEMBL document CHEMBL5705886, “GSK1070916, a potent Aurora B/C kinase inhibitor with broad antitumor activity in tissue culture cells and human tumor xenograft models” (Mol Cancer Ther, 2009)
Calls of active or inactive are those of the source. No cut-off for these calls is given here.

How the values were obtained:
MDA-MB-453 = test: Antiproliferative activity against human MDA-MB-453 cells assessed as inhibition of cell viability measured for 6 to 7 days by cell titer glo assay; type: functional, cell-based
Procedure, shortened: (§1)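 Cells seeded in recommended growth medium, incubated overnight at 37°C in 5% CO2, then exposed to serial dilutions of inhibitor for 6–7 d. A parallel plate was read with CellTiter-Glo at compound addition as a T=0 value. The luminescent viability readout had no-cell background subtracted and was expressed as % of DMSO control.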

DU-145 = test: Antiproliferative activity against human DU-145 cells assessed as inhibition of cell viability measured for 6 to 7 days by cell titer glo assay; type: functional, cell-based
Procedure, shortened: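 Cells plated in recommended growth medium, held overnight at 37°C in 5% CO2, then given serial dilutions of inhibitor; a T=0 set read with CellTiter-Glo at dosing. Luminescent viability read after 6–7 d exposure.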

[1] = Toxicity in SCID nude mouse xenografted with human SW620 cells assessed as drug tolerance at 25 to 100 mg/kg, ip administered once daily for 5 consecutive days with 2 days off scheduled for 3 cycles measured upto 60 days; type: organism-based, SW-620; conditions: in vivo, 1440 h, dose 25-100 mg/kg, time < 60 day
SK-MEL-28 = test: Antiproliferative activity against human SK-MEL-28 cells assessed as inhibition of cell viability measured for 6 to 7 days by cell titer glo assay; type: functional, cell-based
Procedure, shortened: (§2)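 Cells seeded in recommended growth medium, held overnight at 37°C in 5% CO2, then exposed to serial dilutions of inhibitor for 6–7 d. A time-zero plate was read with CellTiter-Glo at dosing. Luminescent viability read at the end. No-cell wells subtracted as background, data expressed as percent of DMSO control.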

JIYOYE = test: Antiproliferative activity against human JIYOYE cells assessed as inhibition of cell viability measured for 6 to 7 days by cell titer glo assay; type: functional, cell-based; procedure, shortened: as §1
KG-1 = test: Antiproliferative activity against human KG-1 cells assessed as inhibition of cell viability measured for 6 to 7 days by cell titer glo assay; type: functional, cell-based; procedure, shortened: as §1
SW-620 [2] = test: Antitumor activity in human SW620 cells xenografted in SCID mouse assessed as reduction in tumor growth at 25 to 100 mg/kg, ip administered once daily for 5 consecutive days with 2 days off scheduled for 3 cycles measured upto 60 days; type: functional, organism-based; conditions: dose 25-100 mg/kg, time 60.0 day
Pfeiffer = test: Antiproliferative activity against human Pfeiffer cells assessed as inhibition of cell viability measured for 6 to 7 days by cell titer glo assay; type: functional, cell-based; procedure, shortened: as §2
A2780 = test: Antiproliferative activity against human A2780 cells assessed as inhibition of cell viability measured for 6 to 7 days by cell titer glo assay; type: functional, cell-based
Procedure, shortened: (§3)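 Tumor lines plated in recommended growth media, overnight at 37°C, 5% CO2, then given serial dilutions; a T=0 plate read with CellTiter-Glo at dosing. After 6–7 d of exposure, viability read by CellTiter-Glo luminescence. No-cell wells subtracted, data expressed as % of DMSO control.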

COLO 205 = test: Induction of apoptosis in human COLO 205 cells assessed as PARP cleavage at 10 nmol/L incubated for 24 hrs by Western blot analysis; type: functional, cell-based
A549 [3] = test: Effect on cell cycle distribution in human A549 cells assessed as decrease in 2N DNA content incubated for 24 to 72 hrs by flow cytometry based analysis; type: functional; conditions: dose 2-5000 nM, time 24-72 hrs
[4] = Antiproliferative activity against human M-07e cells assessed as inhibition of cell viability measured for 6 to 7 days by cell titer glo assay; type: functional, cell-based; procedure, shortened: as §1
ASPC1 = test: Antiproliferative activity against human ASPC1 cells assessed as inhibition of cell viability measured for 6 to 7 days by cell titer glo assay; type: functional, cell-based; procedure, shortened: as §3
A549 [5] = test: Effect on cell cycle distribution in human A549 cells assessed as increase in >4N DNA content at 2 to 5000 nM incubated for 24 to 72 hrs by flow cytometry based analysis; type: functional; conditions: dose 2-5000 nM, time 24-72 hrs
OVCAR-3 = test: Antiproliferative activity against human OVCAR-3 cells assessed as inhibition of cell viability measured for 6 to 7 days by cell titer glo assay; type: functional, cell-based; procedure, shortened: as §2
[6] = Antiproliferative activity against human BCP-1 cells assessed as inhibition of cell viability measured for 6 to 7 days by cell titer glo assay; type: functional, cell-based; procedure, shortened: as §3
[7] = Antiproliferative activity against human Karpas-231 cells assessed as inhibition of cell viability measured for 6 to 7 days by cell titer glo assay; type: functional, cell-based; procedure, shortened: as §1
SK-MEL-5 = test: Antiproliferative activity against human SK-MEL-5 cells assessed as inhibition of cell viability measured for 6 to 7 days by cell titer glo assay; type: functional, cell-based; procedure, shortened: as §2
RPMI-8226 = test: Antiproliferative activity against human RPMI-8226 cells assessed as inhibition of cell viability measured for 6 to 7 days by cell titer glo assay; type: functional, cell-based; procedure, shortened: as §2
Jurkat = test: Antiproliferative activity against human Jurkat cells assessed as inhibition of cell viability measured for 6 to 7 days by cell titer glo assay; type: functional, cell-based; procedure, shortened: as §1
OCI-AML-3 = test: Antiproliferative activity against human OCI-AML-3 cells assessed as inhibition of cell viability measured for 6 to 7 days by cell titer glo assay; type: functional, cell-based; procedure, shortened: as §2
[8] = Antiproliferative activity against human EB1 cells assessed as inhibition of cell viability measured for 6 to 7 days by cell titer glo assay; type: functional, cell-based; procedure, shortened: as §3
MEG-01 = test: Antiproliferative activity against human MEG-01 cells assessed as inhibition of cell viability measured for 6 to 7 days by cell titer glo assay; type: functional, cell-based; procedure, shortened: as §1
A549 [9] = test: Induction of mitotic alteration in human A549 cells formation of unorganized chromosomes at 12 to 330 nmol/L incubated for 24 hrs by immunofluorescent microscopy based analysis; type: functional, cell-based; conditions: dose lower […], dose upper 330.0 nmol/L
THP-1 = test: Antiproliferative activity against human THP-1 cells assessed as inhibition of cell viability measured for 6 to 7 days by cell titer glo assay; type: functional, cell-based; procedure, shortened: as §2
NC-37 = test: Antiproliferative activity against human NC-37 cells assessed as inhibition of cell viability measured for 6 to 7 days by cell titer glo assay; type: functional, cell-based; procedure, shortened: as §1
HL-60 = test: Antitumor activity in human HL-60 cells xenografted in SCID mouse assessed as median survival time at 50 mg/kg, ip administered once daily for 5 consecutive days with 2 days off scheduled for 2 cycles measured upto 120 days; type: functional; conditions: time <= 120 day
JM1 = test: Antiproliferative activity against human JM1 cells assessed as inhibition of cell viability measured for 6 to 7 days by cell titer glo assay; type: functional, cell-based; procedure, shortened: as §1
BV-173 = test: Antiproliferative activity against human BV-173 cells assessed as inhibition of cell viability measured for 6 to 7 days by cell titer glo assay; type: functional, cell-based; procedure, shortened: as §3
[10] = Antiproliferative activity against human ALL-SIL cells assessed as inhibition of cell viability measured for 6 to 7 days by cell titer glo assay; type: functional, cell-based; procedure, shortened: as §3
Daudi = test: Antiproliferative activity against human Daudi cells assessed as inhibition of cell viability measured for 6 to 7 days by cell titer glo assay; type: functional, cell-based; procedure, shortened: as §3
HEL 92.1.7 = test: Antiproliferative activity against human HEL 92.1.7 cells assessed as inhibition of cell viability measured for 6 to 7 days by cell titer glo assay; type: functional, cell-based; procedure, shortened: as §3
GA-10 = test: Antiproliferative activity against human GA-10 cells assessed as inhibition of cell viability measured for 6 to 7 days by cell titer glo assay; type: functional, cell-based; procedure, shortened: as §3
SW-620 [11] = test: Antiproliferative activity against human SW620 cells assessed as inhibition of cell viability measured for 6 to 7 days by cell titer glo assay; type: functional, cell-based; procedure, shortened: as §2

Question: Which results are given for `CCn1cc(-c2ccnc3[nH]c(-c4cccc(CN(C)C)c4)cc23)c(-c2ccc(NC(=O)N(C)C)cc2)n1` [GSK-1070916]?
Answer: EC50 (MDA-MB-453): 6 nM; EC50 (DU-145): 15 nM; Activity [1]: Non-Toxic; EC50 (SK-MEL-28): 7 nM; EC50 (JIYOYE): 5 nM; EC50 (KG-1): 32 nM; Activity (SW-620 [2]): inactive; EC50 (Pfeiffer): 4 nM; EC50 (A2780): 5 nM; Activity (COLO 205): Active; Activity (A549 [3]): Active; EC50 [4]: 13 nM; EC50 (ASPC1): 2 nM; Activity (A549 [5]): Active; EC50 (OVCAR-3): 3 nM; EC50 [6]: 31 nM; EC50 [7]: 3 nM; EC50 (SK-MEL-5): 8 nM; EC50 (RPMI-8226): 11 nM; EC50 (Jurkat): 3 nM; EC50 (OCI-AML-3): 4 nM; EC50 [8]: 7 nM; EC50 (MEG-01): 44 nM; Activity (A549 [9]): Active; EC50 (THP-1): 5 nM; EC50 (NC-37): 7 nM; MST (HL-60): 83 days; EC50 (JM1): 7 nM; EC50 (BV-173): 5 nM; EC50 [10]: 2 nM; EC50 (Daudi): 5 nM; EC50 (HEL 92.1.7): 60 nM; EC50 (GA-10): 4 nM; EC50 (SW-620 [11]): 8 nM
